Article PMC7529613 (International Journal for Parasitology: Drugs and Drug …, 2020)

Legend:
T. gondii = T. gondii growth inhibitory assay; format: cell-based, Toxoplasma gondii; conditions: for IC50: read-out: IC50 T. gondii (anti-Toxoplasma IC50); for selectivity ratio at 48 h: human, Selectivity index (SI) = Cytotoxicity IC50/Anti-parasitic IC50, HFF cytotoxicity IC50 / anti-Toxoplasma IC50
Outline: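 YFP-expressing RH-strain tachyzoites (~3500/well) were added to confluent HFF in supplemented IMDM. Test compound in DMSO (20 μM single dose, or 0–8 μM / 0–40 μM series) was added immediately or 2 h post-infection. Atovaquone 0.48 μM was the positive control; DMSO the negative. After 48 h at 37 °C/5% CO2, parasite YFP fluorescence was quantified by microscopy. IC50 came from triplicate-mean dose–response curves. SI = HFF cytotoxicity IC50/anti-Toxoplasma IC50.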

C. parvum = C. parvum growth inhibitory assay; format: cell-based, Cryptosporidium parvum
Outline: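 Sporozoites were excysted (HBSS, 60 min at 37 °C, then 1.5% sodium taurocholate, 60 min) and […]. 4 × 10^4 were added per well to confluent HCT-8 cells in supplemented RPMI-1640. […] After 72 h at 37 °C/5% CO2: fixed, antibody-stained, microscopy fluorescence quantified. […] Triplicate, ≥3 repeats.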

Cytotoxicity assay [1] = format: cell-based; conditions: human, uninfected HCT-8 cells
Outline: (§1)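 Confluent host cells were used: HCT-8 in phenol-red-free supplemented RPMI 1640, HFF in phenol-red-free DMEM with 10% FBS. Test compound in DMSO was added at 0–700 μM, with matched DMSO controls, for 48 h at 37 °C/5% CO2. WST-1 was added for 1 h in the dark and absorbance read at 420 nm. Viability inhibition was taken relative to DMSO. IC50 came from dose–response curves of triplicate means.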

Cytotoxicity assay [2] = format: cell-based; conditions: human, uninfected HFF cells
Outline: as §1

Cryptosporidium = conditions: read-out: anti-Cryptosporidium IC50; ref Li et al., 2019; cited from earlier work
[3] = Toxoplasma gondii, HFF, 48 h, read-out: Inhibition of T. gondii growth

| Structure (SMILES) | IC50 (T. gondii; Toxoplasma gondii, HFF, 48 h) | inhibition at 20 µM (T. gondii; [3]) | selectivity ratio at 48 h (T. gondii) | IC50 at 48 h (Cytotoxicity assay [2]) | further results |
| --- | --- | --- | --- | --- | --- |
| CC(C)=CCC/C(C)=C\COC(=O)NC(=O)C12CC3CC(CC(C3)C1)C2 [GMG-1-09, (Z)-3,7-Dimethylocta-2,6-dien-1-yl (adamantane-1-carbonyl)carbamate] |  |  |  |  | IC50 T. gondii (anti-Toxoplasma IC50) (T. gondii; YFP-expressing RH tachyzoites in HFF cells, 48 h of culture): not potent; inhibition at 20 µM (C. parvum; Cryptosporidium parvum, HCT-8, read-out: Inhibition of C. parvum growth): ~70%; selectivity ratio at 72 h (C. parvum; human, Selectivity index (SI) = Cytotoxicity IC50/Anti-parasitic IC50, HCT-8 cytotoxicity IC50 / anti-Cryptosporidium IC50): ~14; IC50 at 48 h (Cytotoxicity assay [1]): 450 µM |
| COc1ccccc1C(=O)NC(=O)NC(=O)c1ccccc1OC [JS-1-09, N,N′-Carbonylbis(2-methoxybenzamide)] | 1.21 µM | ~100% | ~53 | 64 µM | Inhibition of T. gondii growth (T. gondii; 8 μM compound, 48 h): almost completely inhibited; Selectivity index (SI) = Cytotoxicity IC50/Anti-parasitic IC50 (T. gondii; HFF cytotoxicity IC50 / anti-Toxoplasma IC50): 52.9 |
| CC(C)=CCC/C(C)=C/CNC(=O)NC(=O)c1ccc(F)c(F)c1F [JS-2-20, (E)-N-((3,7-Dimethylocta-2,6-dien-1-yl)carbamoyl)-2,3,4-trifluorobenzamide] | 10.9 µM | ~80% | 5.7 | 62.6 µM |  |
| O=C(NC(=O)c1ccc(F)c(F)c1F)OC1C2CC3CC(C2)CC1C3 (stereo not drawn) [JS-2-35, Adamantan-2-yl (2,3,4-trifluorobenzoyl)carbamate] | 10.5 µM | ~80% | 5.6 | 59.2 µM |  |
| O=C(NC(=O)c1ccc(F)c(F)c1F)OC12CC3CC(CC(C3)C1)C2 [JS-2-49, Adamantan-1-yl (2,3,4-trifluorobenzoyl)carbamate] | 12.1 µM | ~90% | 5.4 | 65.5 µM |  |
| O=C1C(O)=C([C@H]2CC[C@H](c3ccc(Cl)cc3)CC2)C(=O)c2ccccc21 [atovaquone, reference compound] |  |  |  |  | inhibition at 0.5 µM (T. gondii; [3]): ~100% |
| NC[C@@H]1O[C@H](O[C@H]2[C@@H](O)[C@H](O[C@@H]3[C@@H](O)[C@H](N)C[C@H](N)[C@H]3O[C@H]3O[C@H](CO)[C@@H](O)[C@H](O)[C@H]3N)O[C@@H]2CO)[C@H](N)[C@@H](O)[C@@H]1O [paromomycin] |  |  |  |  | IC50 (Cryptosporidium): 450 µM |
